Laboratory results reported in PMC6506245 (Science Advances, 2019).
Read-outs that look alike come from different tables or passages of the source. Bridge positions count the residues as written; N and C are the ends. Square brackets hold non-standard residues; d marks the D form. Peptide text beside a SMILES is read from it. * marks the point of attachment. Biotin = O=C1N[C@H]2[C@H](CS[C@H]2CCCCC(=O)*)N1; 2Nal = N[C@@H](Cc1ccc2ccccc2c1)C(=O)O; S5 = C=CCCC[C@](C)(N)C(=O)O

Assays:
β-cat [1] = target: T1, β-cat (Homo sapiens, UniProt P35222); test: ALPHA binding assay
T1 sequence (P35222 1-781): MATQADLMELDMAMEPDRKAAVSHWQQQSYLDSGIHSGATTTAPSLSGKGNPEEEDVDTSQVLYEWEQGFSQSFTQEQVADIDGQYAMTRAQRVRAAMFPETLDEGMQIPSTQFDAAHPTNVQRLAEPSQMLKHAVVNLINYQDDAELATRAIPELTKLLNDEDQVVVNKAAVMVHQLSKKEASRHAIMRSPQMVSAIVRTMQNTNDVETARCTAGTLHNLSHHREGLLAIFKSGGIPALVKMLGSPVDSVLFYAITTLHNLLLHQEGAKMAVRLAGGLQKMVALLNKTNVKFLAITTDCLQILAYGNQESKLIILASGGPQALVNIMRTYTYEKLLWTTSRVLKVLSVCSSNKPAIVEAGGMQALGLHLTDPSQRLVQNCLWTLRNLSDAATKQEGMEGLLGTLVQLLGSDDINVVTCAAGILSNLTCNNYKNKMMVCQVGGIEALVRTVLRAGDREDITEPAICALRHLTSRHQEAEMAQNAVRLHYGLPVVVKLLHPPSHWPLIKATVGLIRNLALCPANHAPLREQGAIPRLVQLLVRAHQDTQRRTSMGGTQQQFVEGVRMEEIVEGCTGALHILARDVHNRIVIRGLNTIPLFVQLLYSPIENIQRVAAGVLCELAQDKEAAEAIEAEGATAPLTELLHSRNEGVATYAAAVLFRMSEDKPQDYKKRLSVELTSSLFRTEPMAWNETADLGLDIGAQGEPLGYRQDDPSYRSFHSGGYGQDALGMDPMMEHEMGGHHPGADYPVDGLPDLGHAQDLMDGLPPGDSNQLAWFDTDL

β-cat [2] = target: T1, β-cat; test: HTRF binding assay
Colo320DM cells = test: Colo320DM cell viability assay; assay type: cell-based, human; settings: read-out: IC50, growth of Colo320DM, 72 h
Plasma stability assay = assay type: in vitro ADME, BALB/c nude mice; settings: BALB/c nude, mouse
PK profiling in mice = assay type: in vivo, BALB/c mice
[3] = Dose-escalating toxicity study; assay type: in vivo, BALB/c mice
How it was run: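 BALB/c mice received vehicle control or test compound at 10, 15 or 20 mg/kg by i.p. injection, once daily for 14 days. Serum chemistry and hematology were done after the 2-week treatment and compared with vehicle-treated animals.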

[4] = target: histidine-tagged β-catenin (β-cat) protein (UniProt P35222); test: AlphaScreen or HTRF

Compound: CC[C@H](C)[C@H](NC(=O)[C@H](CC(=O)O)NC(=O)[C@H](CCCNC(=N)N)NC(=O)[C@H](CC(C)C)NC(=O)[C@@H](NC(=O)[C@H](CCC(N)=O)NC(=O)[C@H](CC(C)C)NC(=O)[C@H](CO)NC(=O)[C@H](CCCNC(=N)N)NC(=O)[C@H](CCC(=O)O)NC(=O)[C@H](CCCNC(=N)N)NC(=O)[C@H](Cc1c[nH]cn1)NC(=O)[C@H](CCC(=O)O)NC(=O)[C@H](CC(C)C)NC(=O)[C@H](CCC(N)=O)NC(=O)[C@H](CCC(=O)O)NC(=O)[C@H](CCC(N)=O)NC(=O)[C@H](CO)NC(=O)[C@H](CC(C)C)NC(=O)CCCC[C@@H]1SC[C@@H]2NC(=O)N[C@@H]21)[C@@H](C)O)C(=O)N[C@@H](CCC(N)=O)C(=O)N[C@@H](CCCNC(=N)N)C(=O)N[C@@H](CCSC)C(=O)N[C@@H](CC(C)C)C(=O)N[C@@H](Cc1ccccc1)C(=O)O [BCL9-HD2A] (Biotin-LSQEQLEHRERSLQTLRDIQRMLF-OH)
- Kd (β-cat [1]): 0.0143 µM
- Kd (β-cat [2]): 0.0383 µM

Compound: O=C1[C@H](Cc2ccc(O)cc2)N2C(=O)CCN(C(=O)NCc3ccccc3)[C@H]2CN1Cc1cccc2ccccc12 [ICG-001]
- IC50 (Colo320DM cells; CellTiter-Glo): 15 µM

Compound: Cc1cc(-c2ncc(CC(=O)Nc3ccc(-c4cnccn4)cn3)cc2C)ccn1 [LGK-974]
- IC50 (Colo320DM cells; Homo sapiens, COLO 320DM): 18.5 µM

Compound: CCN(CC)CCOC(=O)c1ccc(N)cc1 [Procaine, reference compound]
- remaining at 1 h, 2 µM (Plasma stability assay): 0.02%

Compound: CCCC[C@H](NC(=O)[C@H](CCCNC(=N)N)NC(=O)[C@H](CCC(N)=O)NC(=O)[C@@H](NC(=O)[C@]1(C)CCCC=CCCC[C@](C)(NC(=O)[C@H](CC(C)C)NC(=O)[C@H](CO)NC(=O)[C@H](CCCNC(=N)N)NC(=O)[C@H](CCC(=O)O)NC(=O)[C@H](CCCNC(=N)N)NC(=O)[C@H](Cc2c[nH]cn2)NC(=O)[C@H](CCC(=O)O)NC(=O)[C@H](CC(C)C)NC(=O)[C@H](CCC(N)=O)NC(=O)[C@H](CCC(=O)O)NC(=O)[C@H](CCC(N)=O)NC(=O)[C@H](CO)NC(=O)[C@H](CC(C)C)NC(C)=O)C(=O)N[C@@H]([C@@H](C)O)C(=O)N[C@@H](CC(C)C)C(=O)N[C@@H](CCCNC(=N)N)C(=O)N1)[C@@H](C)CC)C(=O)N[C@@H](CC(C)C)C(=O)N[C@@H](Cc1ccccc1)C(N)=O [SAH-BCL9B]
- Kd (β-cat [1]): 0.142 µM
- Kd (β-cat [2]): 0.192 µM

Compound: CC[C@H](C)[C@@H]1NC(=O)[C@@](C)(NC(=O)[C@H](CCCNC(=N)N)NC(=O)[C@H](CC(C)C)NC(=O)[C@@H](NC(=O)[C@H](CCC(N)=O)NC(=O)[C@H](CC(C)C)NC(C)=O)[C@@H](C)O)CCCC=CCCC[C@@](C)(C(=O)N[C@@H](CC(C)C)C(=O)N[C@@H](Cc2ccc3ccccc3c2)C(N)=O)NC(=O)[C@H](CCCNC(=N)N)NC(=O)[C@H](CCC(N)=O)NC1=O [hsBCL9CT-24] (Ac-LQTLR[S5]IQR[S5]L[2Nal]-NH2; staple 6-10)
- Kd (β-cat [1]): 0.00473 µM
- half-life at 2 µM (Plasma stability assay): 5.13 h
- IC50 (Colo320DM cells; CellTiter-Glo): 1.45 µM
- bioavailability (PK profiling in mice; BALB/c, mouse, plasma, sc, 10 mg/kg): 56%
- Terminal t1/2 (PK profiling in mice; i.m. 5 mg/kg, BALB/c mice n = 2, table S2A): 10.6 h
- survival in toxicity study ([3]; 10, 15, or 20 mg/kg i.p., QD over 14 days): All animals survived the duration of study
- serum chemistry and hematology versus vehicle control ([3]; after a 2-week treatment period, 20 mg/kg QD (fig. S4I)): no difference
- toxicity in brain, lung, kidney, liver, heart, and spleen tissues by histology ([3]; i.p. QD over 14 days (fig. S4C: 10 mg/kg)): minimal toxicity

Compound: hsBCL9CT-24 (hydrocarbon-stapled BCL9-HD2 peptide)
- Kd [4]: 0.00421 µM
